According to ChEMBL document CHEMBL4138045 (Medchemcomm, 2017):
Activity calls are given as the source filed them. The rule behind the calls is not given here.

Experiments:
Mus musculus [1] = assay: Antinociceptive activity in icv dosed CD1 mouse after 15 mins by radiant heat tail flick method; assay type: functional
Method in brief: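 Compounds given intracerebroventricularly to groups of mice (n = 5) as cumulative doses. Tail-flick tested 15 min later, at peak effect, to build the dose-response curve and ED50. Two independent determinations.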

Mus musculus [2] = assay: Antinociceptive activity in CD1 mouse at 30 mg/kg, sc after 30 mins by radiant heat tail flick method relative to control; assay type: functional
Method in brief: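 CD1 mice (n = 10) dosed sc at 30 mg kg-1. Radiant heat tail-flick tested 30 min after injection. Values given as mean ± SEM percent antinociception.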

[3] = biological target: Delta-type opioid receptor (Mus musculus, UniProt P32300); assay: Displacement of [125I]BNtxA from mouse DOR expressed in CHO cell membranes after 90 mins by filter binding assay
Method in brief: (§1)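 Competition binding with [125I]BNtxA (0.1 nM) in membranes of CHO cells expressing mouse MOR, DOR or KOR. Protein 10-20 μg mL-1, 90 min incubation. Ki obtained by nonlinear regression. At least 3 assays, mean ± SEM.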

[4] = biological target: T1, Kappa-type opioid receptor (Mus musculus, UniProt P33534); assay: Agonist activity at mouse KOR expressed in CHO cell membranes assessed as induction of [35S]GTPgammaS binding after 90 mins by scintillation spectroscopy; assay type: functional
Method in brief: (§2)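 Agonist-stimulated [35S]GTPγS binding in membranes from opioid receptor-transfected cells. Membrane protein 50 µg mL-1, 90 min incubation. Potency taken as EC50. Three separate assays, each in triplicate, reported as mean ± SEM.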

Mu-type opioid receptor [5] = biological target: T2, Mu-type opioid receptor (Mus musculus, UniProt P42866); assay: Displacement of [125I]BNtxA from mouse MOR expressed in CHO cell membranes after 90 mins by filter binding assay; method in brief: as §1
Mus musculus [6] = species on record: Mus musculus; assay: Selectivity ratio of Ki for mouse DOR to Ki for mouse MOR
[7] = biological target: Mu-type opioid receptor (Mus musculus) (UniProt P42866); assay: Agonist activity at mouse MOR expressed in CHO cell membranes assessed as induction of [35S]GTPgammaS binding after 90 mins by scintillation spectroscopy relative to DAMGO; assay type: functional
[8] = biological target: Kappa-type opioid receptor (Mus musculus) (UniProt P33534); assay: Agonist activity at mouse KOR expressed in CHO cell membranes assessed as induction of [35S]GTPgammaS binding after 90 mins by scintillation spectroscopy relative to U50488H; assay type: functional
Mus musculus [9] = species on record: Mus musculus; assay: Selectivity ratio of Ki for mouse KOR to Ki for mouse MOR
[10] = biological target: T1, Kappa-type opioid receptor; assay: Displacement of [125I]BNtxA from mouse KOR expressed in CHO cell membranes after 90 mins by filter binding assay; method in brief: as §1
Mu-type opioid receptor [11] = biological target: T2, Mu-type opioid receptor; assay: Agonist activity at mouse MOR expressed in CHO cell membranes assessed as induction of [35S]GTPgammaS binding after 90 mins by scintillation spectroscopy; assay type: functional; method in brief: as §2
Mus musculus [12] = assay: Antinociceptive activity in CD1 mouse at 30 mg/kg, sc after 3 hrs by radiant heat tail flick method; assay type: functional, organism-based
Method in brief: (§3)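 Time course in CD1 mice (n = 10) after sc dosing at 30 mg kg-1, measured by radiant heat tail flick. Two independent determinations.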

Mus musculus [13] = assay: Antinociceptive activity in CD1 mouse at 30 mg/kg, sc after 30 mins in presence of MOR antagonist beta-FNA by radiant heat tail flick method; assay type: functional, organism-based
Method in brief: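 CD1 mice (n = 10) given compound at 30 mg kg-1 sc, with or without β-funaltrexamine (40 mg kg-1 sc) 24 h before agonist. Tail-flick tested 30 min after the agonist.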

Mus musculus [14] = assay: Antinociceptive activity in CD1 mouse at 7.5 ug, icv after >24 hrs by radiant heat tail flick method; assay type: functional, organism-based
Method in brief: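 Time course in CD1 mice (n = 10) after icv administration of 7.5 µg, measured by tail flick. Two independent determinations.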

Mus musculus [15] = assay: Antinociceptive activity in CD1 mouse at 30 mg/kg, sc after >24 hrs by radiant heat tail flick method; assay type: functional, organism-based; method in brief: as §3

T2 sequence (P42866 whole entry): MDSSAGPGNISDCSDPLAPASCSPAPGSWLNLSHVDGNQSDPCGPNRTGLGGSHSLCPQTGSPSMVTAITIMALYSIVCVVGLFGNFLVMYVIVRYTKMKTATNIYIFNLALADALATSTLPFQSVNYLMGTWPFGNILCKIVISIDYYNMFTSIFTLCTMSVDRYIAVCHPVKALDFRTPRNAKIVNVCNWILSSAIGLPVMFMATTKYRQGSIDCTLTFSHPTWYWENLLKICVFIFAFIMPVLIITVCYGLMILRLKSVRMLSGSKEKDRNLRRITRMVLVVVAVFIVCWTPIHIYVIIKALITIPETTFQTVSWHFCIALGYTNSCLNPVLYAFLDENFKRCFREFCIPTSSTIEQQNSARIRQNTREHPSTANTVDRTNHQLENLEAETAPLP
Mu-type opioid receptor (Mus musculus), sequence (P42866 whole entry): as above
T1 sequence (P33534 whole entry): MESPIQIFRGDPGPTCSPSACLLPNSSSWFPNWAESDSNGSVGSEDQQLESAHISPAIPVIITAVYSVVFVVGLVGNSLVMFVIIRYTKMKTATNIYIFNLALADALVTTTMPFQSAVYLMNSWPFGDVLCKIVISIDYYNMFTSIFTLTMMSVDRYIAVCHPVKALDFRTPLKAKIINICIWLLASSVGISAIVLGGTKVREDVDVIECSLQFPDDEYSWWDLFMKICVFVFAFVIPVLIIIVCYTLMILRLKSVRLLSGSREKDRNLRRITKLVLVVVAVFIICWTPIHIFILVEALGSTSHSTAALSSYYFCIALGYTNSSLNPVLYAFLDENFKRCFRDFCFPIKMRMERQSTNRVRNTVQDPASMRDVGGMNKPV
Delta-type opioid receptor, sequence (P32300 whole entry): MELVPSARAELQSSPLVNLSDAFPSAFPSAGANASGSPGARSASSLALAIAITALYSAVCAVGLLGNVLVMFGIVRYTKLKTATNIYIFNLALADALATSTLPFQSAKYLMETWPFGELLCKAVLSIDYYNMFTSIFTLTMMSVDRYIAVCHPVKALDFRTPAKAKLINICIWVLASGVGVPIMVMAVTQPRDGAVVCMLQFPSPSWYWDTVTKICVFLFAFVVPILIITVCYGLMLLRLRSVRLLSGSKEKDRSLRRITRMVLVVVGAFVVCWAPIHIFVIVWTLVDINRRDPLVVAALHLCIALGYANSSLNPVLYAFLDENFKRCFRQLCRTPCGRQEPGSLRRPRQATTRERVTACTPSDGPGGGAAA
Kappa-type opioid receptor (Mus musculus), sequence (P33534 whole entry): as the sequence (P33534 whole entry) above

SMILES | ED50 (Mus musculus [1]) [µg] | MPE (Mus musculus [2]) [%] | Ki [3] [nM] | EC50 [4] [nM] | Ki (Mu-type opioid receptor [5]) [nM] | Ratio Ki (Mus musculus [6]) | Emax [7] [%] | Emax [8] [%] | Ratio Ki (Mus musculus [9]) | Ki [10] [nM] | EC50 (Mu-type opioid receptor [11]) [nM] | Activity (Mus musculus [12]) | Activity (Mus musculus [13]) | Activity (Mus musculus [14]) | Activity (Mus musculus [15])
CN1CC[C@]23c4c5ccc(O)c4O[C@H]2[C@@H](NC(=O)c2cccnc2)C=C[C@H]3[C@H]1C5 | 0.51 | 35 | 34.4 | 58.8 | 1.25 | 27.5 | 114 | 87.9 | 15.2 | 19 | 2.83 |  |  |  | 
CN1CC[C@]23c4c5ccc(O)c4O[C@H]2[C@@H](NC(=O)c2ccncc2)C=C[C@H]3[C@H]1C5 | 2 | 38 | 65 |  | 2 | 32.5 | 114 |  | 39 | 77.9 | 4.62 |  |  |  | 
CN1CC[C@]23c4c5ccc(O)c4O[C@H]2[C@@H](O)C=C[C@H]3[C@H]1C5 [MORPHINE] | 0.53 |  |  |  |  |  |  |  |  |  |  | Active |  |  | 
CN1CC[C@]23c4c5ccc(O)c4O[C@H]2[C@@H](NC(=O)c2ccncc2)CC[C@H]3[C@H]1C5 | 0.7 | 78 | 198 |  | 3.73 | 53.2 | 115 |  | > 26.8 | > 100 | 8.16 |  | inactive | Active | Active
CN1CC[C@]23c4c5ccc(O)c4O[C@H]2[C@@H](NC(=O)c2cccnc2)CC[C@H]3[C@H]1C5 | 1.8 | 83 | 130 |  | 3.29 | 39.6 | 117 |  | 36.2 | 119 | 7.98 |  | inactive | Active | Active
CN1CC[C@]23c4c5ccc(O)c4O[C@H]2[C@@H](NC(=O)c2cccnc2)CC[C@@]3(O)[C@H]1C5 |  |  | 104 |  | 6.91 | 15 | 121 |  | > 14.5 | > 100 | 25.7 |  |  |  | 
COc1ccc2c3c1O[C@H]1[C@@H](NC(=O)c4ccncc4)C=C[C@H]4[C@@H](C2)N(C)CC[C@@]341 |  |  | 424 |  | 40.6 | 10.4 |  |  | > 2.5 | > 100 |  |  |  |  | 
CN1CC[C@]23c4c5ccc(O)c4O[C@H]2[C@H](NC(=O)/C=C/c2ccccc2)C=C[C@H]3[C@H]1C5 |  |  |  |  |  |  | 95.3 | 106 |  |  |  |  |  |  | 
CN1CC[C@]23c4c5ccc(O)c4O[C@H]2[C@@H](NC(=O)c2ccncc2)CC[C@@]3(O)[C@H]1C5 |  |  | 173 |  | 7.02 | 24.7 | 115 |  | > 14.2 | > 100 | 26.4 |  |  |  | 
